# Screen size: about 190,000 compounds; about 1,800 (0.95%) were called active.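 The calls were made as follows: active = activation above the screen-wide mean of compound activation plus 3 SD (cut at about 130% in these data); inactive = the rest.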 The list comes from a sample in which actives are over-represented; it also holds similar structures and randomly drawn compounds.
# Assay: IL-6 driven STAT3 reporter potentiators, primary screen, U3A cells, luciferase, luminescence, MLSCN library (AID 871);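 also: 0% = background luminescence of wells with medium and substrate only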
# Conditions: IL-6 STAT3-luciferase reporter, at 5.6 µM, active compounds read high, 100% = signal with IL-6 EC80 alone
# In short: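 Detection: reporter luminescence signal / Assay system: STAT1-lacking human U3A cells, STAT3 luciferase reporter / Incubation: compound pre-incubation 1 h before IL-6, then 6 h stimulation at 37 °C / Control set: IL-6-only high control / Read-out: % activation relative to IL-6 control / Probe or stimulus: Interleukin-6, 33 ng/mL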
row,SMILES,activation (% of control)
1,COc1ccccc1C1C2=C(COC2=O)Nc2cc3c(cc21)OCO3 (centres undefined),144% (active)
2,O=C(CCn1c(=S)[nH]c2ccccc2c1=O)NCCCN1CCCC1=O,98.6% (inactive)
3,O=C(CNCc1ccco1)Nc1cc(S(=O)(=O)N2CCOCC2)ccc1N1CCCC1,114% (inactive)
4,Cc1nnc(SCc2cccc(Cl)c2)n(N)c1=O,88.9% (inactive)
5,CCN(CC)P(=O)(Nc1ccc(SC(F)F)cc1)c1ccc(N(C)C)cc1NC(=O)c1ccco1 (centres undefined),131% (inactive)
6,COc1ccc(Cl)cc1N(CC(=O)N1CCCCC1)S(C)(=O)=O,99% (inactive)
7,Fc1ccc(-c2nnc(CSc3nnc(-c4ccc5c(c4)OCO5)o3)o2)cc1,102% (inactive)
8,O=C(/C=C/c1ccccc1)Nc1nnc(SCC(=O)c2ccc3ccccc3c2)s1,104% (inactive)
9,CC(=O)n1c(C=Nc2ccccc2)c(O)c2ccccc21,134% (active)
10,COc1cccc(C(=O)Oc2cc(C)[nH]c(=O)c2[N+](=O)[O-])c1,101% (inactive)
11,CCC(=O)N(Cc1ccccc1)c1ccccn1,101% (inactive)
12,O=C(/C=C/c1ccccc1[N+](=O)[O-])NCC1CCCO1 (centres undefined),97.5% (inactive)
13,COC(=O)/C(C#N)=C/c1occc1C,94.2% (inactive)
14,COC(=O)c1ccc(CSc2nc3ccccc3c(=O)n2-c2cccc(OC)c2)o1,101% (inactive)
15,CCOc1cc(N2CCOCC2)c(OCC)cc1NC(=O)c1cc(C)nc2ccccc12,93.6% (inactive)
16,O=C(c1ccc2ccccc2n1)N1CCN(c2ccccc2Cl)CC1,135% (active)
17,COc1ccccc1N1CCN(C(=O)c2cc3c(-c4ccc(Cl)cc4)nn(C)c3s2)CC1,146% (active)
18,Cn1nc(C(F)(F)F)c2cc(C(=O)N3CCOCC3)sc21,105% (inactive)
19,C/C(=N\c1nc2ccccc2n1C)c1cc(Cl)ccc1O,137% (active)
20,COc1cccc(/C=C(/CC(=O)Nc2ccc(N3CCOCC3)cc2)c2nc3ccccc3s2)c1,143% (active)
21,COc1ccccc1-c1nnc(NC(=O)c2cccc(N3C(=O)CCC3=O)c2)o1,116% (inactive)
22,Oc1ccc(Cl)cc1/C=N/c1nc2ccccc2[nH]1,143% (active)
23,Cc1scc(C(=O)NNC(=S)NCC(C)C)c1C,97.6% (inactive)
24,O=[N+]([O-])c1ccc(N2CCN(S(=O)(=O)c3ccc4ccccc4c3)CC2)cc1NCc1ccco1,154% (active)
25,O=C(c1ccc(-c2ccccc2)cc1)C1CCCN(C(=O)c2cncs2)C1 (centres undefined),98.2% (inactive)

row,SMILES,activation (% of control)
1,CCC(C)C(=O)Nc1cc([N+](=O)[O-])ccc1Cl (centres undefined),103% (inactive)
2,COc1ccc(NS(=O)(=O)c2ccc(O)c(C(=O)OCC(=O)NC3CCCCC3)c2)cc1,102% (inactive)
3,Cc1nc2ccccc2cc1O,163% (active)
4,CSc1ccc(CN(C)CC(=O)NCc2ccc(F)cc2)cc1,106% (inactive)
5,C=CCn1c(-c2sc(-c3ccccc3)nc2C)n[nH]c1=S,94.6% (inactive)
6,O=C1CCCN1CCCNc1ncnc2c1[nH]c1ccccc12,151% (active)
7,Cc1cc(O)c(NC(=O)c2ccc(C)c([N+](=O)[O-])c2)cc1C,134% (active)
8,c1ccc2[nH]c(-c3nc4ccccc4[nH]3)nc2c1,63.1% (inactive)
9,C=C(C)Cn1c(SCC(=O)NCc2ccco2)nc2sc3c(c2c1=O)CCC3,104% (inactive)
10,O=C(CSc1nc2ccccc2[nH]1)N/N=C/C=C\c1ccccc1[N+](=O)[O-],96.6% (inactive)
11,CC(=O)C1=C(C)NC2=C(C(=O)CC(C)(C)C2)C1C (centres undefined),97% (inactive)
12,Cc1cccc(C(=O)Nc2nnc(Cc3c[nH]c4ccccc34)s2)c1,157% (active)
13,C=CCn1c(-c2ccccc2OCC)n[nH]c1=S,158% (active)
14,COCCCNC(=O)C1CCC(CNS(=O)(=O)c2ccc(OC)cc2)CC1 (centres undefined),99.2% (inactive)
15,CC12CN(NC(=O)c3ccc(Cl)cc3)C3(C#N)CC1CCC23C (centres undefined),104% (inactive)
16,CCCCC(=O)Nc1nc(C)c(-c2csc(Nc3ccc(Cl)cc3)n2)s1,149% (active)
17,Fc1ccc(COc2cccc(-c3n[nH]c(=S)o3)c2)cc1,102% (inactive)
18,Clc1ccc(-c2nc3ccccn3c2CN2CCSCC2)cc1,99.3% (inactive)
19,CC(=O)Nc1ccc(NC(=O)COc2ccccc2C(=O)Nc2cccc(Cl)c2Cl)cc1,136% (active)
20,CSc1nc(O)c(Cc2ccccc2)c(=O)[nH]1,95.3% (inactive)
21,Cc1ccn(-c2cccc(-n3ccc(C)n3)n2)n1,93.6% (inactive)
22,COc1ccc2nc(/N=C(\N)NC(=O)Nc3ccccc3)nc(C)c2c1,100% (inactive)
23,Cn1nnnc1NCc1ccc(Cl)c(Cl)c1,101% (inactive)
24,CCCCOc1ccc(NC(=O)[C@@H]2CCCN2C(=O)C2CCN(S(=O)(=O)c3ccc(C)cc3)CC2)cc1,102% (inactive)
25,CC(=O)Nc1ccc(Nc2c3ccccc3nc3ccccc23)cc1,218% (active)

row,SMILES,activation (% of control)
1,COc1cccc(NC(=S)C(C#N)=C2N(C)c3ccccc3N2C)c1,145% (active)
2,CCOC(=O)c1[nH]c2ccc(OC)cc2c1NC(=O)CCN1CCN(Cc2ccccc2)CC1,104% (inactive)
3,Fc1ccc(CSc2nnc(-c3cc4c(s3)-c3ccccc3CC4)o2)cc1,117% (inactive)
4,O=C(CSc1ncnc2scc(-c3ccccc3)c12)NCc1ccc2c(c1)OCO2,103% (inactive)
5,Cc1cccc(Nc2nc3c(S(=O)(=O)c4ccccc4)nnn3c3ccccc23)c1C,105% (inactive)
6,COc1ccccc1N1CCN(C(=O)c2ccc(Cl)c(S(=O)(=O)N3CCCC3)c2)CC1,97% (inactive)
7,Cc1cc2oc(C(=O)Nc3c(C)n(C)n(-c4ccccc4)c3=O)c(C)c2cc1Cl,96.5% (inactive)
8,CCc1nnc(NC(=O)[C@@H](NC(=O)c2cccc(C)c2)C(C)C)s1,101% (inactive)
9,COc1ccc(Cl)cc1NC(=O)c1oc(C)nc1C,162% (active)
10,COc1ccccc1N1CCN(C(=O)CSc2nnc(-c3ccoc3C)o2)CC1,93.7% (inactive)
11,Cc1ccc(C(=O)N2CCCC(c3ccccc3)=N2)cc1,92.1% (inactive)
12,CCc1ccccc1NC(=O)CN(C)C(=O)COc1ccc(C)nc1[N+](=O)[O-],104% (inactive)
13,CC(C(=O)O)n1cnc2sc3c(c2c1=O)CCCC3 (centres undefined),102% (inactive)
14,CNc1nc(Nc2ccc(C)c(Cl)c2)nc(N)c1[N+](=O)[O-],132% (inactive)
15,CCCCn1c(=O)c(CCC(=O)OCC(=O)Nc2ccc(C)c(Cl)c2)nc2ccccc21,100% (inactive)
16,COC(=O)Cc1c(O)ccn(Cc2cccc(C(F)(F)F)c2)c1=O,99.8% (inactive)
17,CCCCCCCC1(C)NC(=O)N(CC(=O)Nc2cc(C)on2)C1=O (centres undefined),93.7% (inactive)
18,CCn1cc(C(=O)NCCCN2CCCCCC2)c(=O)c2cc(S(=O)(=O)N3CCc4ccccc4C3)ccc21,108% (inactive)
19,COc1ccc(C(=O)NC(Cc2ccc(OC(=O)c3ccc(OC)cc3)cc2)C(=O)O)cc1 (centres undefined),100% (inactive)
20,O=C(O)c1ccc(/C=N/NC(=S)NCc2ccccc2)cc1,96.6% (inactive)
21,CC(=O)c1ccc(NC(=O)C(C)N(C)CC(=O)Nc2ccccc2Cl)cc1 (centres undefined),96.3% (inactive)
22,COc1ccc(C2c3[nH]c4ccccc4c3CCN2CCCn2cccn2)cc1C (centres undefined),148% (active)
23,CCOC(=O)C1CCN(C(=O)c2oc3ccc(S(=O)(=O)N4CCCCCC4)cc3c2C)CC1,89.9% (inactive)
24,COc1cccc(-n2cc(C(=O)O)c3ccccc3c2=O)c1,98.5% (inactive)
25,COc1ccccc1CCNC(=O)CSc1nnc2ccc(-c3cccnc3)nn12,101% (inactive)

row,SMILES,activation (% of control)
1,S=c1[nH]nc(-c2cccs2)n1/N=C/c1cccs1,109% (inactive)
2,COc1ccc(C2C(C(C)=O)=C(O)C(=O)N2Cc2cccnc2)cc1 (centres undefined),100% (inactive)
3,Oc1c(C=Nc2cccc3nsnc23)ccc2ccccc12,144% (active)
4,CCOC(=O)N1CCN(Cc2nc3ccc([N+](=O)[O-])cc3c(=O)n2-c2cccc(OC)c2)CC1,83.3% (inactive)
5,O=C(NCc1cccs1)C1CCN(S(=O)(=O)c2ccc(Cl)cc2)CC1,104% (inactive)
6,COCCN(C(=O)c1ccccc1F)c1c(N)n(Cc2ccccc2)c(=O)[nH]c1=O,89.7% (inactive)
7,CCCc1nnc(SCC(=O)N2C(C)CCCC2C)n1CC (centres undefined),105% (inactive)
8,Cc1cc(C)cc(OCC(=O)NCc2cc(C)nc3ccccc23)c1,92.5% (inactive)
9,CCC1CCCCN1C(=S)Nc1ccc(SC(F)F)cc1 (centres undefined),94.3% (inactive)
10,Cc1ccc(OCC(=O)N/N=C/c2ccncc2)cc1,95.8% (inactive)
11,CCCS(=O)(=O)Nc1c(C(=O)O)[nH]c2ccccc12,184% (active)
12,Cc1cc(Cl)ccc1NC(=S)NCCCN1CCCC1=O,98.6% (inactive)
13,O=C(COC(=O)c1ccccn1)Nc1cccc2ccccc12,94.8% (inactive)
14,CC(=O)N1N=C(c2ccccc2)OC1c1cccnc1 (centres undefined),103% (inactive)
15,COc1ccc(NC(=O)C(Br)C(C)C)cc1 (centres undefined),101% (inactive)
16,Cc1ccc(C(=O)N/C(=C\c2ccco2)C(=O)N2CCSCC2)cc1C,109% (inactive)
17,Cn1cc(CN2CCCC(CO)C2)c(-c2ccc(Oc3ccccc3)cc2)n1 (centres undefined),108% (inactive)
18,COc1cccc(C2c3[nH]c4ccccc4c3CCN2Cc2cccc(C)n2)c1 (centres undefined),126% (inactive)
19,Cc1nc2ccccc2cc1OCc1ccc(F)cc1,44.1% (inactive)
20,Cc1cc(O)cc(O)c1C(=O)Cc1cnn(-c2ccccc2)c1,92.8% (inactive)
21,Cc1ccnc(NS(=O)(=O)c2ccc(NC(=O)c3ccc(S(=O)(=O)N4CCOCC4)cc3)cc2)n1,100% (inactive)
22,COc1cc(C(=O)Nc2nccs2)cc(OC)c1OC,81% (inactive)
23,Cc1ccc(C2=NN(C)c3nc4ccccc4n3C2)cc1,170% (active)
24,COc1ccc(C(=O)Nc2ccccc2C(=O)N/N=C/c2ccccc2OC)cc1,105% (inactive)

# Source: PubChem BioAssay AID871 (The Scripps Research Institute Molecular Screening Center, 2007)
